# Calls of active or inactive are those of the source. The calls are words filed in the database; no cut-off is given here.
# Species on record: Mus musculus
# Test: Analgesic activity of compound assayed by the mouse hotplate method was determined as log(1/C); Activity observed in 4-5 out of 10 mice tested
# Assay type: functional
# Summary of the method: (§1)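 Mouse hot-plate test. Compounds were given subcutaneously as water-soluble HCl salts. The ED50 is expressed in mmol/kg, and potency is given as log(1/C), where C is the ED50 in mmol/kg.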
row,SMILES,Log 1/C
1,CCOc1ccccc1C(=O)OC1CCN(C)CC1,1.18
2,CN1CCC(OC(=O)c2ccccc2CCc2ccccc2)CC1,0.86
3,CN1CCC(OC(=O)c2ccccc2-c2ccccc2)CC1,1.52
4,CCc1ccccc1C(=O)OC1CCN(C)CC1,1.15
5,CN1CCC(OC(=O)c2ccccc2Oc2ccccc2)CC1,1.24
6,Cc1ccc(C(=O)OC2CCN(C)CC2)cc1C,1.15

# Species on record: Mus musculus
# Test: Relative Analgesic activity of compound to the N-methyl homologue assayed by the mouse hotplate method
# Assay type: functional
row,SMILES,Relative activity
1,Cc1[nH]c(C)c(C(=O)OC2CCN(C)CC2)c1C,1
2,Oc1ccc2c3c1O[C@H]1[C@@H](O)C=CC4(CC2)CN(CCc2ccccc2)CCC314 (some centres undefined),6
3,Cc1[nH]c(C)c(C(=O)OC2CCN(Cc3ccccc3)CC2)c1C,0.8
4,Oc1ccc2c3c1O[C@H]1[C@@H](O)C=CC4(CC2)CN(Cc2ccccc2)CCC314 (some centres undefined),<0.1
5,CN1CCC23c4c5ccc(O)c4O[C@H]2[C@@H](O)C=CC3(CC5)C1 (some centres undefined),1
6,CCN1CCC23c4c5ccc(O)c4O[C@H]2[C@@H](O)C=CC3(CC5)C1 (some centres undefined),<0.1
7,Cc1[nH]c(C)c(C(=O)OC2CCN(CCc3ccccc3)CC2)c1C,0.3
8,CCOC(=O)C1(c2ccccc2)CCN(C)CC1 [MEPERIDINE],1
9,CCN1CCC(OC(=O)c2c(C)[nH]c(C)c2C)CC1,0.5

# Species on record: Mus musculus
# Test: Analgesic activity of compound assayed by the mouse hotplate method was determined as ED50.
# Assay type: functional
# Summary of the method: as §1
row,SMILES,ED50
1,Cc1[nH]c(C)c(C(=O)OC2CCN(C)CC2)c1C,4.9 mg/kg
2,Cc1[nH]c(C)c(C(=O)OC2CCN(Cc3ccccc3)CC2)c1C,6.3 mg/kg
3,Cc1[nH]c(C)c(C(=O)OC2CCN(CCc3ccccc3)CC2)c1C,20 mg/kg
4,CCN1CCC(OC(=O)c2c(C)[nH]c(C)c2C)CC1,10.4 mg/kg

# Species on record: Mus musculus
# Test: Analgesic activity assayed with the mouse hotplate method
# Assay type: functional
# Summary of the method: as §1
row,SMILES,Log 1/C
1,CN1CCC(OC(=O)c2ccc(C(C)(C)C)cc2)CC1,1.13
2,COc1ccccc1C(=O)OC1CCN(C)CC1,1.43
3,CN1CCC(OC(=O)c2ccccc2Br)CC1,1.21
4,Cc1cccc(C)c1C(=O)OC1CCN(C)CC1,1.27
5,Cc1ccc(C(=O)OC2CCN(C)CC2)cc1,1.17
6,CN1CCC(OC(=O)c2ccccc2)CC1,1.43
7,CN1CCC(OC(=O)c2cccc(F)c2)CC1,1.26
8,CN1CCC(OC(=O)c2ccc(C#N)cc2)CC1,1.65
9,COc1cc(OC)c(C(=O)OC2CCN(C)CC2)c(OC)c1,1.47
10,Cc1cc(C)cc(C(=O)OC2CCN(C)CC2)c1,1.07
11,COc1cc(C(=O)OC2CCN(C)CC2)ccc1C,1.4
12,Cc1cc(C)c(C(=O)OC2CCN(C)CC2)cc1C,1.17
13,CN1CCC(OC(=O)c2cccc(C#N)c2)CC1,1.39
14,COc1cc(C(=O)OC2CCN(C)CC2)cc(OC)c1OC,1.35
15,COc1ccc(C(=O)OC2CCN(C)CC2)cc1OC,1.91
16,CCOc1ccc(C(=O)OC2CCN(C)CC2)cc1,1.72
17,CN1CCC(OC(=O)c2ccc(Cl)cc2)CC1,1.11
18,CN1CCC(OC(=O)c2cccc(O)c2)CC1,1.21
19,COc1cccc(C(=O)OC2CCN(C)CC2)c1,1.67

row,SMILES,Log 1/C
1,CN1CCC(OC(=O)c2ccccc2C(F)(F)F)CC1,1.49
2,CN1CCC(OC(=O)c2ccc3c(c2)OCO3)CC1,1.61
3,COc1cccc(OC)c1C(=O)OC1CCN(C)CC1,0.63
4,COc1cccc(C(=O)OC2CCN(C)CC2)c1OC,1.55
5,CCCCOc1ccc(C(=O)OC2CCN(C)CC2)cc1,1.58
6,CN1CCC(OC(=O)c2ccc(-c3ccccc3)cc2)CC1,0.85
7,CN1CCC(OC(=O)c2ccccc2[N+](=O)[O-])CC1,1.48
8,CN1CCC(OC(=O)c2ccccc2Cc2ccccc2)CC1,1.28
9,CN1CCC(OC(=O)c2ccc([N+](=O)[O-])cc2)CC1,1.14
10,Cc1ccc(C(=O)OC2CCN(C)CC2)cc1F,1.32
11,Cc1ccccc1C(=O)OC1CCN(C)CC1,1.48
12,CN1CCC(OC(=O)c2ccc(F)cc2)CC1,1.38
13,COc1cc(OC)cc(C(=O)OC2CCN(C)CC2)c1,1.53
14,Cc1ccc(C)c(C(=O)OC2CCN(C)CC2)c1,1.36
15,COc1ccc(C(=O)OC2CCN(C)CC2)cc1,1.43
16,CN1CCC(OC(=O)c2ccccc2Cl)CC1,1.25
17,Cc1cc(C)c(C(=O)OC2CCN(C)CC2)c(C)c1,1.55
18,CN1CCC(OC(=O)c2ccc(Cl)c(Cl)c2)CC1,1.08
19,CN1CCC(OC(=O)c2ccccc2F)CC1,1.41

# Species on record: Mus musculus
# Test: Analgesic activity of compound assayed by the mouse hotplate method was determined as log(1/C); Inactive
# Assay type: functional, organism-based
row,SMILES,Log 1/C
1,CN1CCC(OC(=O)c2ccc(I)cc2)CC1,inactive
2,CN1CCC(OC(=O)c2ccccc2C#N)CC1,inactive
3,CN1CCC(OC(=O)c2cc(I)cc(I)c2I)CC1,inactive
4,Cc1cccc(C(=O)OC2CCN(C)CC2)c1,inactive

# Species on record: Mus musculus
# Test: Relative Analgesic activity of compound to the N-substituted normeperidine assayed by the mouse hotplate method
# Assay type: functional
row,SMILES,Relative activity
1,CCOC(=O)C1(c2ccccc2)CCN(CC)CC1,0.5
2,CCOC(=O)C1(c2ccccc2)CCN(Cc2ccccc2)CC1,<0.5
3,Oc1ccc2c3c1O[C@H]1[C@@H](O)C=CC4(CC2)CN(C/C=C/c2ccccc2)CCC314 (some centres undefined),<0.1
4,CCOC(=O)C1(c2ccccc2)CCN(CCCCc2ccccc2)CC1,2.8
5,CCOC(=O)C1(c2ccccc2)CCN(CCc2ccccc2)CC1 [PHENERIDINE],2.6
6,CCOC(=O)C1(c2ccccc2)CCN(C/C=C/c2ccccc2)CC1,40
7,Oc1ccc2c3c1O[C@H]1[C@@H](O)C=CC4(CC2)CN(CCCCc2ccccc2)CCC314 (some centres undefined),0.3

# Species on record: Mus musculus
# Test: Analgesic activity of compound assayed by the mouse hotplate method was determined
# Assay type: functional
# Summary of the method: as §1
row,SMILES,Log 1/C
1,Cc1[nH]c(C)c(C(=O)OC2CCN(C)CC2)c1C,1.87
